Source: publication PMC3169095 (Biochemistry, 2011)

Columns and labels:
Format in all cases: cell-based
Piezo1 [1] = molecular target: T1, Piezo1 (Mus musculus, UniProt E2JF22); assay: Outside-out patch recording of pressure-evoked Piezo1 currents
Piezo1 [2] = molecular target: T1, Piezo1; settings: 3.0 μM; Piezo1 in HEK293 cells; n=3 S.D.; SD
TREK-1 = assay: Outside-out patch recording of mechanosensitive TREK-1 currents; settings: extracellular peptide; outside-out patches of cells transfected with TREK-1
In short: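 HEK293 cells transfected with TREK-1 plasmid (250 ng, FuGENE) were recorded 24-48 h later in outside-out patches at room temperature. Extracellular (mM): 145 NaCl, 5 KCl, 3 MgCl2, 10 HEPES, 0.1 CaCl2, pH 7.3. Internal: 133 KCl, 10 HEPES, 5 EGTA, 3 MgCl2. Pressure pulses came from a high-speed pressure clamp. D and L peptide forms were perfused. Sampling was 10 kHz, filtered at 2 kHz.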

T1 sequence (E2JF22 whole entry): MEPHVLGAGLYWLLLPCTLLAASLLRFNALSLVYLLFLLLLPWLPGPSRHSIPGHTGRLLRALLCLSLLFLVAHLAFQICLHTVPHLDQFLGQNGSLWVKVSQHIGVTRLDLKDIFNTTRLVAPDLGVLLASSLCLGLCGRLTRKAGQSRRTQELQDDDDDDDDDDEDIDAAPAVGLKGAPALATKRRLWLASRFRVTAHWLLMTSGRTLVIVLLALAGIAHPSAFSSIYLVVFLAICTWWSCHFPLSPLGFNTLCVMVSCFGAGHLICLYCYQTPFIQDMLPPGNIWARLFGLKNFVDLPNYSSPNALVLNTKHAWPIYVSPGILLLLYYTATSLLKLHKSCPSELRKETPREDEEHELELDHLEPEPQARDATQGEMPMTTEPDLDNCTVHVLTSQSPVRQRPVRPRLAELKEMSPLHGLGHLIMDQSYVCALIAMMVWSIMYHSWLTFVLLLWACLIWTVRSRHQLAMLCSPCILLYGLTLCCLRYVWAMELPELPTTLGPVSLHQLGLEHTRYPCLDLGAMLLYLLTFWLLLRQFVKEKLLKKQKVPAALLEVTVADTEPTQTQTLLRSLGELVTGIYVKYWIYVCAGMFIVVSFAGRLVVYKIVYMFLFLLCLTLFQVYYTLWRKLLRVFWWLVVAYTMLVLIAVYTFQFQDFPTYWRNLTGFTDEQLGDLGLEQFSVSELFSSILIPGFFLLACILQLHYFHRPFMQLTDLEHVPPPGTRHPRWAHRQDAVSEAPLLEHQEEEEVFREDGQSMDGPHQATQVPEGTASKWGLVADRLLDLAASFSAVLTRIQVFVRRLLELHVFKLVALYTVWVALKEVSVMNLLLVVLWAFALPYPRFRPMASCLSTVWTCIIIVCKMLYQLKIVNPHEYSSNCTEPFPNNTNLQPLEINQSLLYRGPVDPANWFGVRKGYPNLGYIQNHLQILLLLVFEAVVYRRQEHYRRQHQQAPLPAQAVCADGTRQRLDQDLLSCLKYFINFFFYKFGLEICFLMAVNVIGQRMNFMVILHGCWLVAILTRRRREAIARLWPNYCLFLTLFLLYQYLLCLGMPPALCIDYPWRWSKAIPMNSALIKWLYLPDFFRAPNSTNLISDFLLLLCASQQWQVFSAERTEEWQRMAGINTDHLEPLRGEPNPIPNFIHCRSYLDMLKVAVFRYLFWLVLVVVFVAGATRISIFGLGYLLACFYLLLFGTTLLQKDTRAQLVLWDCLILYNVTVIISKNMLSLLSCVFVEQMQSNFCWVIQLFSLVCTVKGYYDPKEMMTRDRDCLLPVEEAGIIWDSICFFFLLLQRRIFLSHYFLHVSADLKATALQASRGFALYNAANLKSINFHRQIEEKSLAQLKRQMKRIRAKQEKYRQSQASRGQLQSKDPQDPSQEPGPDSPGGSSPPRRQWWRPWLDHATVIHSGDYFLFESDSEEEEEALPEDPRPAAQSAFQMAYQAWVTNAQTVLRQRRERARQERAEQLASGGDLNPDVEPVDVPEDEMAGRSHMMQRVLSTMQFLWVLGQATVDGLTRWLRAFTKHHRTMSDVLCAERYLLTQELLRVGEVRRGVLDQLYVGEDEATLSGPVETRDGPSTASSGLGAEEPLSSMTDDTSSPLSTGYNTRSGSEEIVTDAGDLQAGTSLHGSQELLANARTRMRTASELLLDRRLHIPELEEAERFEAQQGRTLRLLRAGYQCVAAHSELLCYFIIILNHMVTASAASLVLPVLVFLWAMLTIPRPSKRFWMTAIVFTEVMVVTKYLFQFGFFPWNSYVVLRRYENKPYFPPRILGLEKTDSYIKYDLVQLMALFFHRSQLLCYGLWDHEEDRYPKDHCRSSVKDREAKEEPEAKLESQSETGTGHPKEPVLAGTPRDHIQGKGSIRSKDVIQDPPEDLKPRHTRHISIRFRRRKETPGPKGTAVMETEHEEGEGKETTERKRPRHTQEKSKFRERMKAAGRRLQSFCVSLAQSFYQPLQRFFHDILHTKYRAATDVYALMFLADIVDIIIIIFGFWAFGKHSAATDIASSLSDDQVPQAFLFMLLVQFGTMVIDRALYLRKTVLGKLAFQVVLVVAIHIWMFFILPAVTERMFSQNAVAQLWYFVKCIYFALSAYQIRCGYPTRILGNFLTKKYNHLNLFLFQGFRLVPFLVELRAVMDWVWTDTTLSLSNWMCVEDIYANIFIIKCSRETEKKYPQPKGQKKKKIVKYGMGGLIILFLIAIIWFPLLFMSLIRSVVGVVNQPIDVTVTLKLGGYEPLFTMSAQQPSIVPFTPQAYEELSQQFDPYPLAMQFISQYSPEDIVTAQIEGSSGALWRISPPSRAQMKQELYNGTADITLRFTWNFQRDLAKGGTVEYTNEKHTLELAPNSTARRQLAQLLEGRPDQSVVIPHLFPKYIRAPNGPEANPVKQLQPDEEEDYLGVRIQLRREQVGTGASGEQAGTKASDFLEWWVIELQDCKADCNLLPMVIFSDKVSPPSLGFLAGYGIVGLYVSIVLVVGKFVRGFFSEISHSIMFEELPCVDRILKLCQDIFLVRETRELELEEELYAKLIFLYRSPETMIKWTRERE

[H]/N=C(/N)N[C@H]1[C@H](O)[C@@H](O)[C@H](O[C@@H]2O[C@@H](C)[C@](O)(C=O)[C@H]2O[C@@H]2O[C@@H](CO)[C@H](O)[C@@H](O)[C@@H]2NC)[C@@H](N/C(N)=N\[H])[C@@H]1O [streptomycin]
mode of inhibition of Piezo1 (Piezo1 [1]; 1 mM applied for 90 seconds to resting outside-out patches, Figure S2 B): open channel blocker

D-GsMTx4
inhibition of peak currents (Piezo1 [1]; outside-out patches, 2.5 μM, n=5, Figure 1C, normalized data): 29 ± 9% | inhibition of whole cell mechanosensitive currents (Piezo1 [2]): 70±6% | inhibition of TREK-1 mechanosensitive currents (TREK-1): no inhibition
